ChEMBL document CHEMBL1135478, “From imidazoles to pyrimidines: new inhibitors of cytokine release” (J Med Chem, 2002)

Key:
[1] = molecular target: T1, MAP kinase p38 (Homo sapiens, UniProt O15264+Q15759+Q16539+P53778); experiment: Inhibition of p38 MAP kinase related TNF-alpha release from human whole blood; assay type: functional, tissue-based
[2] = molecular target: T1, MAP kinase p38; experiment: Inhibition of p38 MAP kinase related interleukin (IL1-beta (cytokine) release from human whole blood; assay type: functional, tissue-based
In short: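 Human whole blood preincubated 15 min (37 °C, 5% CO₂) with compound from 70:30 Cremophor EL/ethanol stock dilutions (vehicle 1% in all samples). Stimulated with LPS (E. coli 026:B6), 1 µg/mL, 4 h, 37 °C. Reaction stopped on ice, then centrifuged. Supernatant IL-1β measured by ELISA. IC50 read from semilog plot of % reduction vs vehicle controls. At least duplicate.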

[3] = molecular target: T1, MAP kinase p38; experiment: Inhibition of p38 MAP kinase related interleukin (IL1-beta (cytokine) release from human peripheral blood mononuclear cells
[4] = molecular target: T1, MAP kinase p38; experiment: Inhibition of Mitogen-activated protein kinase p38; assay type: protein assay
[5] = molecular target: T1, MAP kinase p38; experiment: Inhibition of p38 MAP kinase related TNF-alpha release from peripheral blood mononuclear cells (PBMC); assay type: functional

C[S+]([O-])c1ccc(CSc2nc(-c3ccc(F)cc3)c(-c3ccncc3)[nH]2)cc1 (stereo unspecified)
IC50 [1]: 20.3 µM | IC50 [2]: 2.78 µM | IC50 [3]: 0.88 µM | IC50 [4]: 4 µM | IC50 [5]: 3.65 µM

C[S+]([O-])c1cccc(CSc2nc(-c3ccc(F)cc3)c(-c3ccncc3)[nH]2)c1 (stereo unspecified)
IC50 [1]: 33.5 µM | IC50 [2]: 4.1 µM | IC50 [3]: 1 µM | IC50 [5]: 23.5 µM

C[S+]([O-])c1ccccc1CSc1nc(-c2ccc(F)cc2)c(-c2ccncc2)[nH]1 (stereo unspecified)
IC50 [1]: 47.5 µM | IC50 [2]: 4 µM | IC50 [3]: 0.9 µM | IC50 [5]: 15 µM

CS(=O)(=O)c1ccc(CSc2ncc(-c3ccc(F)cc3)c(-c3ccncc3)n2)cc1
IC50 [1]: > 100 µM | IC50 [2]: > 100 µM | IC50 [3]: 7.7 µM | IC50 [5]: 17.8 µM

C[S+]([O-])c1ccc(CSc2ncc(-c3ccc(F)cc3)c(-c3ccncc3)n2)cc1 (stereo unspecified)
IC50 [1]: 95.5 µM | IC50 [2]: 45.5 µM | IC50 [3]: 5.6 µM | IC50 [4]: 36 µM | IC50 [5]: 14.1 µM

C[S+]([O-])c1ccc(CSc2ncc(-c3ccc(F)cc3)c(-c3cccnc3)n2)cc1 (stereo unspecified)
IC50 [1]: > 100 µM | IC50 [2]: > 100 µM | IC50 [3]: 75.5 µM | IC50 [5]: 54 µM

C[S+]([O-])c1cccc(CSc2ncc(-c3ccc(F)cc3)c(-c3ccncc3)n2)c1 (stereo unspecified)
IC50 [3]: 5.4 µM | IC50 [4]: 19 µM | IC50 [5]: 6.5 µM

C[S+]([O-])c1ccc(CSc2nc(O)c(-c3ccc(F)cc3)c(-c3ccncc3)n2)cc1 (stereo unspecified)
IC50 [1]: > 100 µM | IC50 [2]: > 100 µM | IC50 [3]: 25.5 µM | IC50 [5]: 27 µM

CSc1ccc(CSc2ncc(-c3ccc(F)cc3)c(-c3ccncc3)n2)cc1
IC50 [1]: > 100 µM | IC50 [2]: > 100 µM | IC50 [3]: 7.4 µM | IC50 [5]: 60 µM

C[S+]([O-])c1ccc(CSc2ncc(-c3ccncc3)c(-c3ccc(F)cc3)n2)cc1 (stereo unspecified)
IC50 [1]: > 100 µM | IC50 [2]: > 100 µM | IC50 [3]: 17.8 µM | IC50 [5]: 29.9 µM
